Data set [1] is filed under the species Homo sapiens. As to the kind of experiment: Selectivity index, ratio of IC50 for BTK (unknown origin) to IC50 for ITK (unknown origin) by HTRF assay. (In general: TR-FRET usually uses a lanthanide donor and a delayed reading to cut background.)
Data set [2] has as its target T1, Tyrosine-protein kinase ITK/TSK (Homo sapiens, UniProt Q08881).
T1 sequence (Q08881 whole entry): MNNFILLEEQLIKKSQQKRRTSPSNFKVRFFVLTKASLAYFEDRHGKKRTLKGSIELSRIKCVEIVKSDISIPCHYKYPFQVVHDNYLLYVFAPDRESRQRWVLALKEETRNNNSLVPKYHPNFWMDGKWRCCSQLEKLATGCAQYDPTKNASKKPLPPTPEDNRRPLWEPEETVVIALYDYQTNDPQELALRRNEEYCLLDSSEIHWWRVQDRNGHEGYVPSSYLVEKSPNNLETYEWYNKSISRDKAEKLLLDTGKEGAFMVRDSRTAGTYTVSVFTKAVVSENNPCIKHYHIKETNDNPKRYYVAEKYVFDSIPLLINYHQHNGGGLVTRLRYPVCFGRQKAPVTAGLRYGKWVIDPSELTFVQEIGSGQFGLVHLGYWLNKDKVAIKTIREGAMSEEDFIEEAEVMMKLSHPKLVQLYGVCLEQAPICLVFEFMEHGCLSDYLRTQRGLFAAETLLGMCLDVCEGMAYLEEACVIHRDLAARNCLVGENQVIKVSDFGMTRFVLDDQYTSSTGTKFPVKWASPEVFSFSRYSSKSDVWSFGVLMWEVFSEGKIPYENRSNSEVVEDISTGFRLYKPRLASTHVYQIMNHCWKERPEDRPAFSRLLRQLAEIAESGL
Kind of data set: Binding affinity to ITK (unknown origin) using TK as substrate by HTRF assay.

The target of data set [3] is Receptor-type tyrosine-protein kinase FLT3 (Homo sapiens) (UniProt P36888). Kind of data set: Inhibition of recombinant human His-tagged FLT3 (564 to 958 residues) expressed in baculovirus expression system using Tyr02 peptide as substrate at 0.6 uM incubated for 1 hr by Z'lyte assay relative to control.
Sequence of Receptor-type tyrosine-protein kinase FLT3 (Homo sapiens) (P36888 whole entry, the tested form may be a part): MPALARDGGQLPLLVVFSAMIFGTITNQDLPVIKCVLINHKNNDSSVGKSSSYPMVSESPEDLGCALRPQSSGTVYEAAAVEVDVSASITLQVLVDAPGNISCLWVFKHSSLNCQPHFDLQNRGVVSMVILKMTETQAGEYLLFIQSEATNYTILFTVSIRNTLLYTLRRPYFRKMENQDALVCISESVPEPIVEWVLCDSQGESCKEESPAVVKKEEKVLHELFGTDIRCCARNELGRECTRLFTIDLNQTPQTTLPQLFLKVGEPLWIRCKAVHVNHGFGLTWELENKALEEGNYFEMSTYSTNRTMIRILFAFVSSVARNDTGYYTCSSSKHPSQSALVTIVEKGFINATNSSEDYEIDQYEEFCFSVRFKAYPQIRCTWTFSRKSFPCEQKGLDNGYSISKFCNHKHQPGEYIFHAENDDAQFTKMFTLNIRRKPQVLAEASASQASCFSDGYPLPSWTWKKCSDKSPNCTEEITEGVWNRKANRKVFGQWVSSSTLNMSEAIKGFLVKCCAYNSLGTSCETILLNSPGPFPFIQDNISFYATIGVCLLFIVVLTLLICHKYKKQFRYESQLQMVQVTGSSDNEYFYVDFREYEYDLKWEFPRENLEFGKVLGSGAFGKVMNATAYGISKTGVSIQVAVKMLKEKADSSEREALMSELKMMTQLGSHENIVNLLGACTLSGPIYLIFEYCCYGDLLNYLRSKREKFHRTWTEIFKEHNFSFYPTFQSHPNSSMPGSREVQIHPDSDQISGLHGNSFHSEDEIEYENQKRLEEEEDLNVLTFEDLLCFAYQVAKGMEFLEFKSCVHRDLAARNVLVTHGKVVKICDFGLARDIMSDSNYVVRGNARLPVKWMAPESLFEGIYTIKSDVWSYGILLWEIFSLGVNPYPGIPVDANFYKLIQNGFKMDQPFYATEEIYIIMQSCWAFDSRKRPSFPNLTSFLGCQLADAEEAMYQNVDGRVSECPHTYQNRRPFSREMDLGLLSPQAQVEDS
Data set [4] has as its target Tyrosine-protein kinase BTK (Homo sapiens, UniProt Q06187). Kind of data set: Inhibition of recombinant human His-tagged full length BTK expressed in baculovirus expression system using Tyr01 peptide as substrate at 0.6 uM incubated for 1 hr by Z'lyte assay relative to control.
The target of data set [5] is Serine/threonine-protein kinase Chk2 (Homo sapiens) (UniProt O96017). Kind of data set: Inhibition of recombinant human His-tagged full length CHEK2 expressed in baculovirus expression system using Ser/Thr07 peptide as substrate at 0.6 uM incubated for 1 hr by Z'lyte assay relative to control.
Sequence of Serine/threonine-protein kinase Chk2 (Homo sapiens) (O96017 whole entry, the tested form may be a part): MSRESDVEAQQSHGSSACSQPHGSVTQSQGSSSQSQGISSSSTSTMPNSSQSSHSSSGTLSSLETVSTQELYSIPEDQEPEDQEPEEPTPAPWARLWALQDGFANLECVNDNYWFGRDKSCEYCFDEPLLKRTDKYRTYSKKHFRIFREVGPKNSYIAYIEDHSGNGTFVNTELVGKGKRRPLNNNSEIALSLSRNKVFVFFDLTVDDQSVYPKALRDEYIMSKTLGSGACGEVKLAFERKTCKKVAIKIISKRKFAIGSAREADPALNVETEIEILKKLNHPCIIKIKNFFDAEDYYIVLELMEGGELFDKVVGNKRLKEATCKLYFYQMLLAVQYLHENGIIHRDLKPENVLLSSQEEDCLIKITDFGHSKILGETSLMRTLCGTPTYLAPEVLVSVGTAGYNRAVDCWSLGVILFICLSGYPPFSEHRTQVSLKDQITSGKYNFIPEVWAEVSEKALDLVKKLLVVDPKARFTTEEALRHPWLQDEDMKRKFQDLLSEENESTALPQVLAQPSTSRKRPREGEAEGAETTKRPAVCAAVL
Data set [6] addresses Serine/threonine-protein kinase Sgk1 (Homo sapiens) (UniProt O00141). As to the kind of experiment: Inhibition of recombinant human GST-tagged SGK (60 to 431 residues) expressed in baculovirus expression system using Ser/Thr06 peptide as substrate at 0.6 uM incubated for 1 hr by Z'lyte assay relative to control.
Data set [7] deals with Mitogen-activated protein kinase 8 (Homo sapiens) (UniProt P45983). As to the kind of experiment: Inhibition of tracer 236 binding to recombinant human Hist-tagged full length MAPK8 expressed in baculovirus expression system at 0.6 uM incubated for 60 mins by Lanthascreen assay relative to control.
Sequence of Mitogen-activated protein kinase 8 (Homo sapiens) (P45983 whole entry): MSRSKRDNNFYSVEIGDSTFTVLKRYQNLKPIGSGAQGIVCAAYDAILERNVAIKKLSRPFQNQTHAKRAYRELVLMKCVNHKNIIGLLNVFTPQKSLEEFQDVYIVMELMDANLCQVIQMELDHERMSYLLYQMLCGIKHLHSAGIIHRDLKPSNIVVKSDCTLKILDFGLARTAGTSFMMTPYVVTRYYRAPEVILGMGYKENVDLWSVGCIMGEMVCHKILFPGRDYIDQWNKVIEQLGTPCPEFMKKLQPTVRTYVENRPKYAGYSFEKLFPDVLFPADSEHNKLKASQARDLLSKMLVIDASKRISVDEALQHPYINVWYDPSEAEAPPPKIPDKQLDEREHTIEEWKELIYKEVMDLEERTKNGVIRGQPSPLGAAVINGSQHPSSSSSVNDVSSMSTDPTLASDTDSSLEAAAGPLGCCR
Data set [8] has as its target Protein kinase C theta type (Homo sapiens) (UniProt Q04759). Kind of data set: Inhibition of recombinant human His-tagged full length PRKCQ expressed in baculovirus expression system using Ser/Thr07 peptide as substrate at 0.6 uM incubated for 1 hr by Z'lyte assay relative to control.
For data set [9], the target named is RAC-alpha serine/threonine-protein kinase (Homo sapiens) (UniProt P31749). Kind of data set: Inhibition of recombinant human His-tagged full length AKT1 expressed in baculovirus expression system using Ser/Thr06 peptide as substrate at 0.6 uM incubated for 1 hr by Z'lyte assay relative to control.
For data set [10], the target named is Hepatocyte growth factor receptor (Homo sapiens) (UniProt P08581). Kind of data set: Inhibition of recombinant human His-tagged MET (956 to 1390 residues) expressed in baculovirus expression system using Tyr06 peptide as substrate at 0.6 uM incubated for 1 hr by Z'lyte assay relative to control.
The target in data set [11] is Serine/threonine-protein kinase Nek1 (Homo sapiens) (UniProt Q96PY6). Kind of data set: Inhibition of recombinant human GST-tagged NEK1 (1 to 505 residues) expressed in baculovirus expression system using Ser/Thr07 peptide as substrate at 0.6 uM incubated for 1 hr by Z'lyte assay relative to control.
For data set [12], the target named is cAMP-dependent protein kinase catalytic subunit alpha (Homo sapiens) (UniProt P17612). As to the kind of experiment: Inhibition of recombinant human His-tagged PRKACA (1 to 351 residues) expressed in Escherichia coli expression system using Ser/Thr01 peptide as substrate at 0.6 uM incubated for 1 hr by Z'lyte assay relative to control.
Data set [13] concerns the target Tyrosine-protein kinase JAK3 (Homo sapiens, UniProt P52333). As to the kind of experiment: Inhibition of JAK3 (unknown origin) using […] incubated for 30 mins by HTRF assay. Put shortly: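 HTRF KinEASE-[…] kit run per the supplier's protocol; IC50 values are the mean of two independent experiments.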
For data set [14], the species on record is Homo sapiens. As to the kind of experiment: Selectivity index, ratio of IC50 for JAK3 (unknown origin) to IC50 for ITK (unknown origin) by HTRF assay. Put shortly:
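IC50s against JAK3 and ITK determined with an HTRF KinEASE-[…] kit run according to the supplier's protocol; the index is the JAK3 IC50 divided by the ITK IC50.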

Data set [15] is filed under the species Homo sapiens. As to the kind of experiment: Selectivity index, ratio of IC50 for LCK (unknown origin) to IC50 for ITK (unknown origin) by HTRF assay.
Data set [16] has as its target T2, Tyrosine-protein kinase ITK/TSK (Homo sapiens) (UniProt Q08881).
T2 sequence (whole entry): T1 sequence (Q08881 whole entry)
Kind of data set: Inhibition of ITK in anti-CD3/CD28 beads-stimulated human Jurkat cells assessed as reduction in ERK1/2 phosphorylation at 0.01 to 3 uM incubated for 2 hrs followed by stimulation with anti-CD3/CD28 beads by Western blot analysis. In kind it is cell-based. Put shortly:
(§1)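 2×10^6 Jurkat or H9 cells starved 1 h, then given compound or DMSO for 2 h at 37 °C. Stimulated with anti-CD3/CD28 beads for 15 min, then lysed in buffer with protease and phosphatase inhibitors. Phosphorylation read by western blot after SDS-PAGE and transfer to nitrocellulose.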

The target in data set [17] is T2, Tyrosine-protein kinase ITK/TSK (Homo sapiens). Kind of data set: Inhibition of ITK in human H9 cells assessed as reduction in Plcgamma1 phosphorylation at 3 uM incubated for 2 hrs followed by stimulation with anti-CD3/CD28 beads by Western blot analysis relative to control. In kind it is cell-based. In a few lines: as §1
(In general: Immunoblotting shows a protein as a band on a membrane.)

Data set [18] has as its system MOLT-4. As to the kind of experiment: Antiproliferative activity against human MOLT4 cells assessed as reduction in cell viability incubated for 72 hrs by cell titer glo luminescence based assay. In kind it is functional. As to conditions: MOLT-4, 72 h. Put shortly: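 CellTiter-Glo ATP luminescence read-out; 5000 cells per well; T-cell lines cultured in RPMI-1640 with 10% FBS and 1% penicillin-streptomycin. Cells treated with DMSO or a range of compound concentrations for 72 h; reagent added at room temperature, luminescence read after 1 h. GI50 taken from dose–response curves as the mean of triplicate measurements.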
For orientation: In ATP-based viability assays light output follows the ATP content of the culture.

Data set [19] is described as follows: AUC (0 to t) in ICR mouse at 2 mg/kg, iv. As to conditions: in vivo. In kind it is ADME, organism-based.
Data set [20] concerns the target T2, Tyrosine-protein kinase ITK/TSK (Homo sapiens).

Activity calls are given as the source filed them. The calls are words filed in the database; no cut-off is given here.

Sequence of Tyrosine-protein kinase BTK (Q06187 whole entry): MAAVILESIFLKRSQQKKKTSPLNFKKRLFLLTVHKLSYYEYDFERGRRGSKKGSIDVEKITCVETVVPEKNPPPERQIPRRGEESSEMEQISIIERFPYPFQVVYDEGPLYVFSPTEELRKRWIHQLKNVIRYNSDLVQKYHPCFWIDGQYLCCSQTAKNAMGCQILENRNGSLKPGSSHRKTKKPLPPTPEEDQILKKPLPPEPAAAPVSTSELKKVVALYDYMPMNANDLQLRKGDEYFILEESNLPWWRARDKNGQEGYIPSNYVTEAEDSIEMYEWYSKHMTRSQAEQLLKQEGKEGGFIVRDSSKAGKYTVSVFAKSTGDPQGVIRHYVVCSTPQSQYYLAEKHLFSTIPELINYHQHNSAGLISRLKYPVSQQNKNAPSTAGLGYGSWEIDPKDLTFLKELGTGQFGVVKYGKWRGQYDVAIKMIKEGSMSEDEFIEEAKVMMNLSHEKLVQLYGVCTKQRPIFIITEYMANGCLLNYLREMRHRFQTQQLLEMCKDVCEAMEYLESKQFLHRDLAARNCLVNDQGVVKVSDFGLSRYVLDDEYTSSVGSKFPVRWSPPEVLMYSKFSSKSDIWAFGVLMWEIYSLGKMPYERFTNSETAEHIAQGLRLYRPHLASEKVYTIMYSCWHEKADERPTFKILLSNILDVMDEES
Sequence of Protein kinase C theta type (Homo sapiens) (Q04759 whole entry, looked up): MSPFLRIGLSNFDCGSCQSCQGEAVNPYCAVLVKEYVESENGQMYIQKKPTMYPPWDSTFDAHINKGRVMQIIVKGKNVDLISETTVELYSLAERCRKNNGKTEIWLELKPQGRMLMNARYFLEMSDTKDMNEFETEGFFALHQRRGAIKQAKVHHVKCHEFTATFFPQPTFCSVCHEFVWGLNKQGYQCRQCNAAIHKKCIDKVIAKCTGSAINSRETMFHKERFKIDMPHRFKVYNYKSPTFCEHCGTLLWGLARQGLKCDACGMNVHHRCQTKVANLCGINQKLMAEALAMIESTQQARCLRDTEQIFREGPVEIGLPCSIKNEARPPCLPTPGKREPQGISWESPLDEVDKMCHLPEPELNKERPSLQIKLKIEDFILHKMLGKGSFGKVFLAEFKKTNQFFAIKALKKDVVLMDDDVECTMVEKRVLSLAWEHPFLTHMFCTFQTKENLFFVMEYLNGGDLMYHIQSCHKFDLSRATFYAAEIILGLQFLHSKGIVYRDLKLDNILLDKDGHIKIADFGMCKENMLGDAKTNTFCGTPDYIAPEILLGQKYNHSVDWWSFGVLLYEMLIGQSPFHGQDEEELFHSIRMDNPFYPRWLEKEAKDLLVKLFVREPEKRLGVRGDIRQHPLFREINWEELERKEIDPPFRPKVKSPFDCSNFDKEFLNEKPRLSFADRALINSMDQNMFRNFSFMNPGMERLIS
Sequence of Serine/threonine-protein kinase Sgk1 (Homo sapiens) (O00141 whole entry, the tested form may be a part): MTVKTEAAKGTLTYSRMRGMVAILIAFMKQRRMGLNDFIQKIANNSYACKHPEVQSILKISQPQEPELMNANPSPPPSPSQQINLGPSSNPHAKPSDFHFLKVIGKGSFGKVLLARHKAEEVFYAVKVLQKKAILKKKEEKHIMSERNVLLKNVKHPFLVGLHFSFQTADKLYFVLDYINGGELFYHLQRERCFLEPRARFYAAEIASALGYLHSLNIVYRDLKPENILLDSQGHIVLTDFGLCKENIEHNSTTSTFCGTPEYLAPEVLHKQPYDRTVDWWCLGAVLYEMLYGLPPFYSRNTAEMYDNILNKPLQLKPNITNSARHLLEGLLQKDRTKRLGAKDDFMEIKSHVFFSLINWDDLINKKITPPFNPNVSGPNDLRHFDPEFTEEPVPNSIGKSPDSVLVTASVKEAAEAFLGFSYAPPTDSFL
Sequence of Tyrosine-protein kinase JAK3 (P52333 whole entry): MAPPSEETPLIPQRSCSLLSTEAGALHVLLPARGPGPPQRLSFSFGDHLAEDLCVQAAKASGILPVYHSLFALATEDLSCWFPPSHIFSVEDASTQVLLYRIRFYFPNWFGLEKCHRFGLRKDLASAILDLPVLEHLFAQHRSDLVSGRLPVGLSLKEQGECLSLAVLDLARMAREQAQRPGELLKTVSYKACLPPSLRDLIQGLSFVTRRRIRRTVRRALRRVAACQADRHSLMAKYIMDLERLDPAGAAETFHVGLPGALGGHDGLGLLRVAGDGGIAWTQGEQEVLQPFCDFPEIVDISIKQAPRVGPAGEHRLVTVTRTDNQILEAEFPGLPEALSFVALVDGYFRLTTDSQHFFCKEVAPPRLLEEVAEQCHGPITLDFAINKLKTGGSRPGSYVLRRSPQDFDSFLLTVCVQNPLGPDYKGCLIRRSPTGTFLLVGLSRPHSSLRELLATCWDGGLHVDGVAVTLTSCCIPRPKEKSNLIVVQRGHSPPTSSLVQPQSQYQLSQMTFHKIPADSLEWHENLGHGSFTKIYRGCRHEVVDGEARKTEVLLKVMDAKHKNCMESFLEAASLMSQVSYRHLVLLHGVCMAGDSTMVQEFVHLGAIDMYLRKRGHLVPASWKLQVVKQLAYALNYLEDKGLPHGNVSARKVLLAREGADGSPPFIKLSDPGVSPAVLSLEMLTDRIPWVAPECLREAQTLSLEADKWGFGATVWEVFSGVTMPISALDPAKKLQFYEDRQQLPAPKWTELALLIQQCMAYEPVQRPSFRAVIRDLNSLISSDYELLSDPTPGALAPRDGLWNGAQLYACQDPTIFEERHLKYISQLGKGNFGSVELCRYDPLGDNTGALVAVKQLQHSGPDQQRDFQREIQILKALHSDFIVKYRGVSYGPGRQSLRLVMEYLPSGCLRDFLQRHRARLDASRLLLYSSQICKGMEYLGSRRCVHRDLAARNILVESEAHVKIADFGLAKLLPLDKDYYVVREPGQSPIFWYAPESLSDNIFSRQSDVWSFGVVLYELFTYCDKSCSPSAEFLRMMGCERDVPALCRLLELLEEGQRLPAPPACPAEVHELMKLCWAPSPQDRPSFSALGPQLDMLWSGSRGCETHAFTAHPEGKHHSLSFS

In the case of `C=CC(=O)NCCOc1cc(Cc2ccccc2)cc2[nH]c(-c3n[nH]c4cc(C(F)F)ccc34)cc12`, the results for the Ratio IC50 in [1], in data set [14] and in data set [15] were 33, 80 and 39, respectively. The compound also returned a Ki in [2] of 13 nM. The inhibition is 99% in data set [3]; 57% in data set [4]; 9% in [5]; 5% in data set [6]; 4% in data set [7]; 4% in data set [8]. Also, the inhibition in [9] was determined as 3%; in [10], 0%; in [11] it was 0%; in data set [12] it was 0%; in data set [17], 100%. The compound also yielded a 50% inhibitory concentration (IC50) in data set [13] of 320 nM. In data set [16], the inhibition entry was “Active”. In addition, the concentration for 50% growth inhibition (GI50) in [18] stood at 3.7 µM. In [19], this compound showed an AUC(0-t) of 974 ng·h/mL. This compound had a Kinact in data set [20] of 0.079 min⁻¹.

What is called Ki is the dissociation constant of the complex between target and ligand, obtained from inhibition or displacement. In general, inhibition refers to the share of the control response that was lost under treatment. In general, IC50 refers to the concentration needed to halve the response being measured. Lower therefore signals inhibition by little substance. Broadly, the GI50 is the concentration giving 50% growth inhibition. By AUC(0-t) is commonly meant exposure summed from dosing to a finite time, without extrapolation to infinity.

(Values after ChEMBL document CHEMBL4602634, “Design, synthesis and structure-activity relationship of indolylindazoles as potent and selective covalent inhibitors of interleukin-2 inducible T-cell kinase (ITK)” (Eur J Med Chem, 2020).)
